STAT1 activator = activators of IFN-gamma induced STAT1 signaling; activation (% of control), % at 5.5 µM; 200,000 tested, 2.6% active; NIH 3T3 STAT1-luciferase reporter, luminescence; 100% = IFN-gamma alone, no compound; AID 932;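 active means activation above the screen-wide mean activation plus 3 SD, cut at about 130% in these data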;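 further: raw ratio to IFN-gamma control signal so 100% means no change and 0% no light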
NF-kB neuron act = NF-kB expression increase, human neuronal cells; NF-kB reporter expression; active compounds read high; fold change at 12.5 µM; 190,000 tested, 1.6% active; AID 1239; in the data active means fold change above about 3.3
p97 ATPase inh = human p97 ATPase inhibition; AID 1481; recombinant p97 ATPase, Kinase-Glo ATP luminescence, 3 h; 220,000 tested, 0.42% active; inhibition, % at 8 µM; in the data active means inhibition above about 15%;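 further: 0% = DMSO vehicle and 100% = wells lacking enzyme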
Target sequence (P55072 whole entry, looked up): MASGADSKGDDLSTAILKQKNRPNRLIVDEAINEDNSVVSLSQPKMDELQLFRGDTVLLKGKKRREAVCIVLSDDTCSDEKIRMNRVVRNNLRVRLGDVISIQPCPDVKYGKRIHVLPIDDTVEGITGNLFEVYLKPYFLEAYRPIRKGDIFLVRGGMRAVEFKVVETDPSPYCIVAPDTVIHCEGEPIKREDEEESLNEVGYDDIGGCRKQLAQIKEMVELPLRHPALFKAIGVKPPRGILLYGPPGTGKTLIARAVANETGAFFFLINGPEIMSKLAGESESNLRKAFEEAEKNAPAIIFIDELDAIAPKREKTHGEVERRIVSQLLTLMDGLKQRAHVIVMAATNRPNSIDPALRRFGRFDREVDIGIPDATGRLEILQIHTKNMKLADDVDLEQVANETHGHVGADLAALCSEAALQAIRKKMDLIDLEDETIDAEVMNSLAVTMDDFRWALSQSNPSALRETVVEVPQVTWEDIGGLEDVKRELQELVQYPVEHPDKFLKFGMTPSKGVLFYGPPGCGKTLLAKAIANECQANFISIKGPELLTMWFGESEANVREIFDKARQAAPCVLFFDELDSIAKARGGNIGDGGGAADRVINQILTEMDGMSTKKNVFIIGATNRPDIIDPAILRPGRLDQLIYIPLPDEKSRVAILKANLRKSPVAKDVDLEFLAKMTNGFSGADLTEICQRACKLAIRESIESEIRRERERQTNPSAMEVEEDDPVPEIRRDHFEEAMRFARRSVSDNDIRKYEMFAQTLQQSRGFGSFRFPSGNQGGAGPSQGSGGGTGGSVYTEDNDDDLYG
Mdm2 ligase inh = inhibitors of human Mdm2 E3 ubiquitin ligase; signal enhancement, % at 5 µM; Q00987; cell-based MDM2 ubiquitination luciferase reporter, 2 h; 0 = plate control, 100 = twice control, blank-subtracted; AID 1230; 210,000 tested, 0.11% active;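 active means signal enhancement of 30% or more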;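 further: luminescence tracks abundance of the self-degrading MDM2-luciferase fusion protein; higher signal means inhibition of MDM2 E3 ligase activity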
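Assay system: mammalian cells stably expressing self-ubiquitinating, self-degrading MDM2 E3–luciferase fusion. Quantity: 2000 cells in each well. Medium: DMEM culture medium. Compound dosing: single-point 5 µM. Timing: cell settling 4 h, compound treatment 2 h, both 37 °C. Technique: luciferase luminescence. Read-out basis: percent signal gain over controls, blank-subtracted. Benchmarks: plate controls and plate blanks.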
APP 5'UTR act = activates APP 5'UTR luciferase reporter | SH-SY5Y APP 5'UTR luciferase reporter, luminescence; zero percent = DMSO vehicle wells | activation, % at 2 µM | 190,000 tested, 1% active;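 active means activation above a set limit, based on mean plus 3 SD of controls, cut at about 140% in these data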
Wee1 stabilizer = inhibitors of human Wee1 degradation; 220,000 tested, 1.2% active; HeLa Luc-Wee1K328M stability, luciferase luminescence; 100% = proteasome inhibitor MG132 effect; P30291; AID 1321; reporter increase, % at 5 µM;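 active means activation above the mean of all tested compounds plus 3 SD, set per screening run, cut at about 8.8% in these data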;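 further: cells exposed to compound for 20 h before luminescence read; 0% = DMSO alone and 100% = MG132 at 30 µM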
An asterisk follows results filed as active; x = no result given. A selection: hits, their analogues and other compounds. The true share with any hit is near 4.6%.

SMILES | STAT1 activator | NF-kB neuron act | p97 ATPase inh | Mdm2 ligase inh | APP 5'UTR act | Wee1 stabilizer
O=C(COCC(=O)N1CCOCC1)N1CCOCC1 | 102.6 | x | 3.9 | 0.4 | 5.3 | 0.5
Cn1cc(NC(=O)Nc2ccc(C(F)(F)F)cc2)c(C(F)(F)F)n1 | x | x | -9.8 | -15.0 | x | 2.4
C=CCNC(=S)N/N=C/c1cccc([N+](=O)[O-])c1 | 106.1 | 0.9 | 4.9 | -10.2 | 19.8 | -3.0
NC(=O)c1ccccc1NC(=O)/C=C/c1ccc(Cl)cc1 | 143.9* | 3.02 | -7.1 | -22.6 | 159.7* | 1.8
CC(NS(=O)(=O)c1ccc(OCC(=O)Nc2cccc([N+](=O)[O-])c2)cc1)c1ccccc1 (centres undefined) | 88.0 | 1.16 | 1.6 | -7.8 | 3.1 | 3.4
CCC(=O)Nc1ccc(C(=O)NCc2ccccn2)cc1 | 119.8 | 1.11 | -0.5 | -7.8 | 19.6 | 1.9
CCOc1ccc2nc(SCC(=O)c3cccs3)sc2c1 | 130.8* | 4.38* | -2.7 | 16.5 | 81.9 | 7.5
Cc1cccc2[nH]c(-c3ccc(NC(=O)c4ccco4)cc3)nc12 | 130.2* | 2.14 | 1.9 | -2.4 | 102.3 | 1.6
COc1ccc(C/C(C)=N/NC(=S)Nc2ccc(C(C)C)cc2)cc1 | 99.9 | 0.74 | 3.0 | x | 5.2 | 1.9
COC(=O)c1sc(NC(=O)c2c(OC)cccc2OC)c(C#N)c1C | 95.9 | 1.13 | 2.3 | -1.1 | 33.7 | 2.8
N#CC[n+]1cc(-c2ccc(Cl)cc2)n2c1CCC2 | 101.5 | 1.31 | 4.2 | -4.1 | -17.7 | 8.9*
COCCCNC(=S)N1CCC(NC(=O)Nc2ccc(C)cc2)CC1 | 91.4 | 0.97 | 3.2 | -21.2 | 2.8 | -1.0
COc1ccc(N2CCN(C(C)C(=O)Nc3nnc(C)s3)CC2)cc1 (centres undefined) | 98.7 | 0.99 | 2.4 | 5.8 | 21.1 | -2.9
C/C(NC(=O)c1cccs1)=C1\C(=O)C[C@@H]2[C@H]1C2(C)C | 130.4* | 1.96 | 0.2 | -5.4 | 37.0 | 5.2
O=C(N/N=C/c1sc(=O)n(-c2ccccc2)c1Cl)c1ccccc1 | 147.0* | 1.02 | 0.8 | -8.2 | 89.3 | 4.9
O=C(NCCc1ccccc1)c1cc(-c2ccco2)on1 | 131.9* | 5.78* | -3.3 | -2.0 | 117.3 | -1.3
Cc1cccc(Nc2nc(-c3ccncc3)cs2)c1 | 130.3* | 0.67 | 0.3 | -22.0 | 50.5 | -0.2
CCOC(=O)c1sc(=NC(=O)c2ccc(C)cc2)n(C)c1C | 139.2* | 3.67* | 1.8 | -4.4 | 74.9 | 4.2
NC(=O)c1ccccc1NC(=O)/C=C/c1ccccc1 | 129.3* | 3.57* | 0.4 | -15.3 | 103.6 | 5.1
O=C(O)C/C(=C\c1ccc(Cl)cc1)c1nc2ccccc2o1 | 111.9 | 0.82 | 0.9 | -9.7 | 1.6 | 2.4
COc1cc(NC(=S)NC2CC(C)(C)NC(C)(C)C2)c(OC)cc1Cl | 97.1 | 2.45 | -1.2 | -12.5 | -3.0 | -4.2
COc1ccc(-c2nnc(SCC(=O)Nc3ccccc3OC)o2)cc1 | 100.8 | 4.13* | -1.7 | -18.0 | 116.7 | -0.5
COc1ccc2nc(NC(C)=O)sc2c1 | 138.6* | 2.61 | -0.2 | -31.2 | 82.4 | -2.0
CCCCC(=O)Nc1nnc(CCOC)s1 | 99.0 | 0.98 | 2.7 | -6.0 | 37.6 | 2.2
NC(N)=N/N=C/c1ccc(OCc2ccc(Cl)cc2)cc1 | 112.3 | 5.98* | 10.1 | -8.4 | 111.1 | -1.5
SMILES | STAT1 activator | NF-kB neuron act | p97 ATPase inh | Mdm2 ligase inh | APP 5'UTR act | Wee1 stabilizer
COc1ccc(OCCSc2nnnn2C2CCCCC2)cc1 | 105.4 | 1.65 | -3.6 | -14.7 | 12.8 | 0.1
O=C(c1cccs1)N1CCc2ccccc21 | 139.3* | 1.8 | 1.4 | -11.6 | 52.4 | -2.8
COc1ccc(C(=O)Nc2cnn(Cc3c(F)cccc3Cl)c2)cc1OC | x | x | 3.8 | x | x | 2.0
CCCCn1c(SCC(=O)NC2CC(C)(C)NC(C)(C)C2)nc2cc(S(N)(=O)=O)ccc21 | x | x | -3.0 | 3.0 | x | 0.4
COc1ccc(Cl)cc1C(=O)O/N=C(\N)c1ccncc1 | x | x | 0.5 | -12.5 | x | -2.2
Cc1nc2cc(NC(=O)N3c4ccccc4CC3C)ccc2o1 (centres undefined) | 146.2* | 1.43 | 0.7 | x | 95.0 | 2.4
NC(=O)c1ccc(NC(=O)CSc2nnc(-c3ccncc3)n2Cc2ccco2)cc1 | x | x | 4.8 | -5.4 | x | -0.6
CCOc1ccccc1/C=N/NC(=O)CNC(=O)c1cccs1 | 91.3 | 1.43 | -4.8 | -22.0 | 9.3 | -0.2

Screening data as filed in PubChem.
